From ChEMBL document CHEMBL1125493, “HIV-1 neutralization and tumor cell proliferation inhibition in vitro by simplified analogues of pyrido[4,3,2-mn]thiazolo[5,4-b]acridine marine alkaloids” (J Med Chem, 1992) come the findings set out here.

For assay [1], the system named is MT4. Briefly: Cytotoxic effect in cultured MT-4 lymphocytes at a concentration of 10 ug/mL (0.0350 uM/mL). Type of assay: functional, Homo sapiens. The essentials: (§1)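 MT-4 cells at 5 × 10^4 cells/well, 1 mL total, cultured with compound diluted in RPMI 1640 with 10% FBS, 10 mM HEPES, penicillin/streptomycin and 2 mM glutamine, at 37 °C under 5% CO2. Viability was scored by trypan blue exclusion on days 4 and 7, in triplicate, as % viable cells.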

Assay [2] concerns Human immunodeficiency virus 1. The assay is described as follows: Inhibitory effect (100 uM) against HIV-1 in human peripheral blood monocyte cells(PBMC) (EC50 ->28.6 ug/mL). Type of assay: functional.
For assay [3], the system named is MT4. Briefly: Cytotoxic effect in cultured MT-4 lymphocytes at a concentration of 100 ug/mL (0.3500 uM/mL). The format is functional, Homo sapiens. A digest of the protocol: as §1
Assay [4] can be described thus: Calu3 lung tumor cell proliferation inhibition by the compound in vitro at a concentration of 0.6 uM. The format is functional, Homo sapiens. The essentials:
(§2)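 Tumor cells grown in RPMI-1640 in 1% agar with 5% fetal bovine serum, exposed to the specified concentrations for 1 week. Viability was assessed against a control given distilled water in place of drug. 5-Fluorouracil served as the positive cytotoxic standard. Results are reported as concentration-dependent cell survival.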

Assay [5] concerns Human immunodeficiency virus 1. The assay is described as follows: Protection of MT-4 lymphocytes by the compound against HIV-1 infectivity in vitro at a concentration of 400 ug/mL (1.4 uM/mL). The format is functional. A digest of the protocol: (§3)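 Virus (HIV-1 Molt IIIB, ~2 × 10^4 TCID50) preincubated with compound 1 h at 37 °C, 5% CO2. Then added to MT-4 cells (5 × 10^5 cells/well) and cultured at 37 °C. Trypan blue viability counts taken on days 4 and 7, triplicate at each concentration. Controls were infected and uninfected cells. Reported as % viable (surviving) MT-4 cells.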

A short description of assay [6]: Calu3 lung tumor cell proliferation inhibition by the compound in vitro at a concentration of 60 uM. The format is functional, Homo sapiens. A digest of the protocol: as §2
Assay [7] deals with MCF7. The assay is described as follows: […] breast tumor cell proliferation inhibition by the compound in vitro at a concentration of 0.6 uM. Type of assay: functional, Homo sapiens. A digest of the protocol:
(§4)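 Breast tumor cells treated with specified compound concentrations in RPMI-1640 in 1% agar with 5% FBS for 1 week. Viability compared with a control given distilled water in place of drug; 5-fluorouracil as standard cytotoxic drug. Reported as concentration-dependent cell survival.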

Assay [8] deals with MT4. The assay is described as follows: Cytotoxic effect in cultured MT-4 lymphocytes at a concentration of 2 ug/mL (0.0070 uM/mL). Type of assay: functional, Homo sapiens. The essentials: as §1
Assay [9] has as its system COLO 320DM. The assay is described as follows: COLO 320DM colon tumor cell proliferation inhibition by the compound in vitro at a concentration of 0.6 uM. Type of assay: functional, Homo sapiens. A digest of the protocol:
as §2

Assay [10] has as its system MCF7. The assay is described as follows: […] breast tumor cell proliferation inhibition by the compound in vitro at a concentration of 6.0 uM. Type of assay: functional, Homo sapiens. The essentials: as §4
Assay [11] deals with Human immunodeficiency virus 1. Briefly: Inactivation of HIV-MN strain in MT-4 lymphocytes in vitro at a concentration of 200 ug/mL (0.70 uM/mL). Type of assay: functional. A digest of the protocol: (§5)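 Compound (50 μL) was mixed with 50 μL of HIV-1 Molt IIIB or HIV-MN inoculum in RPMI 1640 for 1 h at room temperature. The mixture was added to 5 × 10^4 MT-4 cells and kept 7 days at 37 °C, 5% CO2. MTT (5.0 mg/mL) was added for 4 h, the reaction was stopped with 0.04 N HCl/2-propanol, and OD was read at 570 nm. % inactivation was calculated from OD relative to uninfected cells and untreated virus, mean of three.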

For assay [12], the system named is MCF7. The assay is described as follows: […] breast tumor cell proliferation inhibition by the compound in vitro at a concentration of 60 uM. Type of assay: functional, Homo sapiens. The essentials:
as §4

Assay [13] is described as follows: Calu3 lung tumor cell proliferation inhibition by the compound in vitro at a concentration of 6.0 uM. Type of assay: functional, Homo sapiens. The essentials: as §2
Assay [14] deals with Human immunodeficiency virus 1. Briefly: Protection of MT-4 lymphocytes by the compound against HIV-1 infectivity in vitro at a concentration of 100 ug/mL (0.35 uM/mL). The format is functional. The essentials: as §3
Assay [15] has as its system Human immunodeficiency virus 1. Briefly: Inactivation of HIV-MN strain in MT-4 lymphocytes in vitro at a concentration of 100 ug/mL (0.35 uM/mL). The format is functional. The essentials: as §5
The subject of assay [16] is Human immunodeficiency virus 1. Briefly: Inactivation of HIV-MoltIIIB strain in MT-4 lymphocytes in vitro at a concentration of 200 ug/mL (0.70 uM/mL). Type of assay: functional. The essentials: as §5
Assay [17] deals with Human immunodeficiency virus 1. The assay is described as follows: Percent inhibition of HIV-1 binding to H-9 cells at a concentration of 100(ug/mL). Type of assay: functional. A digest of the protocol:
(§6)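 HIV-1 Molt IIIB (50 μL) incubated overnight with compound at 100 μg/mL, then with uninfected H-9 cells 2 h at 37 °C. Washed; stained with HIV-positive human serum (1:100) then FITC anti-human IgG (1:10), 30 min at 4 °C each. Formaldehyde-fixed (0.5%) and analysed by flow cytometry for % virus bound and % binding inhibition.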

Assay [18] relates to Human immunodeficiency virus 1. The assay is described as follows: Inactivation of HIV-MoltIIIB strain in MT-4 lymphocytes in vitro at a concentration of 400 ug/mL (1.4 uM/mL). Type of assay: functional. The essentials:
as §5

For assay [19], the system named is Human immunodeficiency virus 1. The assay is described as follows: Inactivation of HIV-MoltIIIB strain in MT-4 lymphocytes in vitro at a concentration of 100 ug/mL (0.35 uM/mL). Type of assay: functional. A digest of the protocol:
as §5

In assay [20] the test system is Human immunodeficiency virus 1. The assay is described as follows: Inhibitory effect against HIV-1 induced cytopathic effects(HIV-1 neutralization) in MT-4 lymphocytes at a concentration of 100 ug/mL (0.3500 uM/mL). Type of assay: functional. The essentials: (§7)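 HIV-1 Molt IIIB (~2 × 10^4 TCID50 in 100 μL) preincubated 1 h at 37 °C with a single compound dose, then added to MT-4 cells (5 × 10^5 cells/well, 1 mL). Cultured at 37 °C, 5% CO2. Viable cells counted by trypan blue exclusion on days 4 and 7. Triplicates; % viable cells. Controls: infected cells (positive), uninfected cells (negative).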

For assay [21], the system named is Human immunodeficiency virus 1. Briefly: Percent HIV-1 bound to H-9 cells at a concentration of 100(ug/mL). Type of assay: functional. A digest of the protocol:
as §6

Assay [22] relates to COLO 320DM. The assay is described as follows: COLO 320DM colon tumor cell proliferation inhibition by the compound in vitro at a concentration of 6.0 uM. Type of assay: functional, Homo sapiens. The essentials:
as §2

Assay [23] concerns COLO 320DM. The assay is described as follows: COLO 320DM colon tumor cell proliferation inhibition by the compound in vitro at a concentration of 60 uM. Type of assay: functional, Homo sapiens. The essentials: as §2
Assay [24] has as its system Human immunodeficiency virus 1. The assay is described as follows: Protection of MT-4 lymphocytes by the compound against HIV-1 infectivity in vitro at a concentration of 200 ug/mL (0.70 uM/mL). The format is functional. A digest of the protocol:
as §3

The subject of assay [25] is Human immunodeficiency virus 1. Briefly: Inactivation of HIV-MN strain in MT-4 lymphocytes in vitro at a concentration of 400 ug/mL (1.40 uM/mL). Type of assay: functional. The essentials:
as §5

The test system of assay [26] is MCF7. Briefly: […] breast tumor cell proliferation inhibition by the compound in vitro at a concentration of 0.015 uM. The format is functional, Homo sapiens. The essentials:
as §4

The nature of assay [27]: Calu3 lung tumor cell proliferation inhibition by the compound in vitro at a concentration of 0.15 uM. Type of assay: functional, Homo sapiens. A digest of the protocol: as §2
Assay [28] relates to MT4. The assay is described as follows: Cytotoxic effect in cultured MT-4 lymphocytes at a concentration of 2 ug/mL (0.0076 uM/mL). Type of assay: functional, Homo sapiens. The essentials:
as §1

Assay [29] has as its system MCF7. The assay is described as follows: […] breast tumor cell proliferation inhibition by the compound in vitro at a concentration of 0.15 uM. The format is functional, Homo sapiens. A digest of the protocol: as §4
Assay [30] is described as follows: Calu3 lung tumor cell proliferation inhibition by the compound in vitro at a concentration of 0.015 uM. The format is functional, Homo sapiens. The essentials:
as §2

A short description of assay [31]: Calu3 lung tumor cell proliferation inhibition by the compound in vitro at a concentration of 1.5 uM. The format is functional, Homo sapiens. The essentials:
as §2

The test system of assay [32] is MT4. The assay is described as follows: Cytotoxic effect in cultured MT-4 lymphocytes at a concentration of 10 ug/mL (0.0375 uM/mL). The format is functional, Homo sapiens. The essentials: as §1
Assay [33] deals with MCF7. The assay is described as follows: […] breast tumor cell proliferation inhibition by the compound in vitro at a concentration of 1.5 uM. The format is functional, Homo sapiens. A digest of the protocol:
as §4

The subject of assay [34] is Human immunodeficiency virus 1. The assay is described as follows: Inhibitory effect against HIV-1 in human peripheral blood monocyte cells(PBMC) (EC50-22.6 ug/mL). The format is functional, organism-based.
In assay [35] the test system is COLO 320DM. Briefly: COLO 320DM colon tumor cell proliferation inhibition by the compound in vitro at a concentration of 1.5 uM. Type of assay: functional, Homo sapiens. The essentials:
as §2

In assay [36] the test system is COLO 320DM. Briefly: COLO 320DM colon tumor cell proliferation inhibition by the compound in vitro at a concentration of 0.015 uM. The format is functional, Homo sapiens. The essentials:
as §2

Assay [37] deals with COLO 320DM. The assay is described as follows: COLO 320DM colon tumor cell proliferation inhibition by the compound in vitro at a concentration of 0.15 uM. Type of assay: functional, Homo sapiens. The essentials: as §2
Assay [38] has as its system MT4. The assay is described as follows: Cytotoxic effect in cultured MT-4 lymphocytes at a concentration of 100 ug/mL (0.3750 uM/mL). The format is functional, Homo sapiens. The essentials:
as §1

Assay [39] deals with Human immunodeficiency virus 1. The assay is described as follows: Inhibitory effect against HIV-1 induced cytopathic effects(HIV-1 neutralization) in MT-4 lymphocytes at a concentration of 10 ug/mL (0.0375 uM/mL). Type of assay: functional. A digest of the protocol: as §7
Assay [40] has as its system Human immunodeficiency virus 1. The assay is described as follows: Inhibitory effect against HIV-1 in human peripheral blood monocyte cells(PBMC) (EC50 ->7.44 ug/mL). The format is functional, organism-based.

As to `O=C([O-])CSc1ccc2nc3ccccc3c(O)c2c1.[Na+]`, the Viability with MT4 [1] is listed as 93.3%; with MT4 [3], 92.6%; in assay [4], 113%; in assay [6], 0%; with MCF7 [7], 85%; in the assay with MT4 [8] it was 96.7%. The Viability with COLO 320DM [9] turned out to be 110%; with MCF7 [10], 19%; in the assay on MCF7 [12], 0%; in assay [13] it was 48%; in [20] it was 70.9%; with COLO 320DM [22], 41%. In the assay with COLO 320DM [23], this molecule displayed a Viability of 0%. In addition, the Inhibition was determined as 31% in assay [2] and 32.7% in [17]. In addition, the Survival in assay [5] was found to be 84.2%; in assay [14], 72.7%; in assay [24] it was 81.4%. For the same molecule, the Inactivation in assay [11] turned out to be 40.5%; in assay [15], 13.1%; in assay [16] it was 100%; in assay [18], 74.3%; in assay [19] it was 21%; in assay [25], 25%. The molecule further gave a Bound in assay [21] of 22.4%.

With `Cc1nc2cc3nc4ccccc4c(O)c3cc2s1.Cl`, the Viability with MCF7 [26] is given as 91%; in assay [27] it was 36%; with MT4 [28], 91.9%; in the assay with MCF7 [29] it was 38%; in [30] it was 98%; in assay [31] it was 0%. Also, the Viability in the assay on MT4 [32] is 87.2%; in the assay with MCF7 [33], 0%; with COLO 320DM [35] it was 0%; in the assay on COLO 320DM [36] it was 117%; in the assay on COLO 320DM [37], 49%; in the assay with MT4 [38], 74.3%. This molecule displayed a Viability in assay [39] of 19.4%. For the same molecule, in [34], the EC50 was found to be 84.6 µM.

As to `Cc1nc2cc(Nc3ccccc3C(=O)[O-])ccc2s1.[Na+]`, the Viability is recorded as 92.6% in the assay on MT4 [1], 93.3% with MT4 [3], 87.5% in the assay on MT4 [8] and 18.2% in assay [20]. Moreover, in [40], the EC50 was determined as 26 µM.
